Key:
Format in all cases: functional, organism-based
[1] = test system: Escherichia coli; experiment: Antibacterial activity against Escherichia coli (ATCC 25922) at concentration 0.5 uM/ml in dimethylformamide, + = resistant
How it was run: (§1)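 Broth microdilution MIC per NCCLS standard protocol. Compounds dissolved in DMF and doubling-diluted in Mueller Hinton broth across 0.5–128 µg/ml; ampicillin run alongside. Inoculum adjusted to McFarland 0.5 and diluted to approx. 5×10^5 cfu/ml final per well. Plates held overnight at 37 °C. Growth scored per concentration: + resistant, − susceptible. Each plate carried broth+inoculum and broth-only control wells.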

[2] = test system: Staphylococcus aureus; experiment: Antibacterial activity against Staphylococcus aureus (ATCC 25923) at concentration 8.0 uM/ml in dimethylformamide, + = resistant; how it was run: as §1
[3] = test system: Escherichia coli; experiment: Antibacterial activity against Escherichia coli (ATCC 25922) at concentration 16.0 uM/ml in dimethylformamide, + = resistant; how it was run: as §1
[4] = test system: Pseudomonas aeruginosa; experiment: Antibacterial activity against Pseudomonas aeruginosa (ATCC 27853) at concentration 16.0 uM/ml in dimethylformamide, + = resistant; how it was run: as §1
[5] = test system: Pseudomonas aeruginosa; experiment: Antibacterial activity against Pseudomonas aeruginosa (ATCC 27853) at concentration 1.0 uM/ml in dimethylformamide, + = resistant; how it was run: as §1
[6] = test system: Escherichia coli; experiment: Antibacterial activity against Escherichia coli (ATCC 25922) at concentration 4.0 uM/ml in dimethylformamide, + = resistant; how it was run: as §1
[7] = test system: Escherichia coli; experiment: Antibacterial activity against Escherichia coli (ATCC 25922) at concentration 2.0 uM/ml in dimethylformamide, + = resistant; how it was run: as §1
[8] = test system: Escherichia coli; experiment: Antibacterial activity against Escherichia coli (ATCC 25922) at concentration 8.0 uM/ml in dimethylformamide, + = resistant; how it was run: as §1
[9] = test system: Escherichia coli; experiment: Antibacterial activity against Escherichia coli (ATCC 25922) at concentration 1.0 uM/ml in dimethylformamide, + = resistant; how it was run: as §1
[10] = test system: Pseudomonas aeruginosa; experiment: Antibacterial activity against Pseudomonas aeruginosa (ATCC 27853) at concentration 0.5 uM/ml in dimethylformamide, + = resistant; how it was run: as §1
[11] = test system: Escherichia coli; experiment: Antibacterial activity against Escherichia coli (ATCC 25922) at concentration 64.0 uM/ml in dimethylformamide, + = resistant; how it was run: as §1
[12] = test system: Staphylococcus aureus; experiment: Antibacterial activity against Staphylococcus aureus (ATCC 25923) at concentration 1.0 uM/ml in dimethylformamide, + = resistant; how it was run: as §1
[13] = test system: Staphylococcus aureus; experiment: Antibacterial activity against Staphylococcus aureus (ATCC 25923) at concentration 64.0 uM/ml in dimethylformamide, + = resistant; how it was run: as §1
[14] = test system: Staphylococcus aureus; experiment: Antibacterial activity against Staphylococcus aureus (ATCC 25923) at concentration 0.5 uM/ml in dimethylformamide, + = resistant; how it was run: as §1
[15] = test system: Pseudomonas aeruginosa; experiment: Antibacterial activity against Pseudomonas aeruginosa (ATCC 27853) at concentration 8.0 uM/ml in dimethylformamide, + = resistant; how it was run: as §1
[16] = test system: Staphylococcus aureus; experiment: Antibacterial activity against Staphylococcus aureus (ATCC 25923) at concentration 32.0 uM/ml in dimethylformamide, + = resistant; how it was run: as §1
[17] = test system: Staphylococcus aureus; experiment: Antibacterial activity against Staphylococcus aureus (ATCC 25923) at concentration 16.0 uM/ml in dimethylformamide, + = resistant; how it was run: as §1
[18] = test system: Staphylococcus aureus; experiment: Antibacterial activity against Staphylococcus aureus (ATCC 25923) at concentration 2.0 uM/ml in dimethylformamide, + = resistant; how it was run: as §1
[19] = test system: Escherichia coli; experiment: Antibacterial activity against Escherichia coli (ATCC 25922) at concentration 32.0 uM/ml in dimethylformamide, + = resistant; how it was run: as §1
[20] = test system: Pseudomonas aeruginosa; experiment: Antibacterial activity against Pseudomonas aeruginosa (ATCC 27853) at concentration 32.0 uM/ml in dimethylformamide, + = resistant; how it was run: as §1
[21] = test system: Pseudomonas aeruginosa; experiment: Antibacterial activity against Pseudomonas aeruginosa (ATCC 27853) at concentration 4.0 uM/ml in dimethylformamide, + = resistant; how it was run: as §1
[22] = test system: Staphylococcus aureus; experiment: Antibacterial activity against Staphylococcus aureus (ATCC 25923) at concentration 4.0 uM/ml in dimethylformamide, + = resistant; how it was run: as §1
[23] = test system: Pseudomonas aeruginosa; experiment: Antibacterial activity against Pseudomonas aeruginosa (ATCC 27853) at concentration 2.0 uM/ml in dimethylformamide, + = resistant; how it was run: as §1
[24] = test system: Pseudomonas aeruginosa; experiment: Antibacterial activity against Pseudomonas aeruginosa (ATCC 27853) at concentration 64.0 uM/ml in dimethylformamide, + = resistant; how it was run: as §1
[25] = test system: Staphylococcus aureus; experiment: Antibacterial activity against Staphylococcus aureus (ATCC 25923)i at concentration 32.0 uM/ml in dimethylformamide, + = resistant; how it was run: as §1

Measured: MIC

N#CC1=C(N)Oc2ccc3ccccc3c2C1c1ccccc1 (centres undefined)
Resistant: [1] | [2] | [3] | [4] | [5] | [6] | [7] | [8] | [9] | [10] | [11] | [12] | [13] | [14] | [15] | [16] | [17] | [18] | [19] | [20] | [21] | [22] | [23]

N#CC1=C(N)Oc2cc(O)ccc2C1c1cc2ccccc2nc1Cl (centres undefined)
Resistant: [1] | [2] | [3] | [4] | [5] | [6] | [7] | [8] | [9] | [10] | [12] | [13] | [14] | [15] | [16] | [17] | [18] | [19] | [20] | [21] | [22] | [23]

N#CC1=C(N)Oc2ccc3ccccc3c2C1c1ccc2c(c1)OCO2 (centres undefined)
Resistant: [1] | [2] | [3] | [4] | [5] | [6] | [7] | [8] | [9] | [10] | [11] | [12] | [13] | [14] | [15] | [16] | [17] | [18] | [19] | [20] | [21] | [22] | [23]

N#CC1=C(N)Oc2ccc3ccccc3c2C1n1ccc2ccccc21 (centres undefined)
Resistant: [1] | [2] | [3] | [4] | [5] | [6] | [7] | [8] | [9] | [10] | [11] | [12] | [13] | [14] | [15] | [16] | [17] | [18] | [19] | [20] | [21] | [22] | [23]

N#CC1=C(N)Oc2cc(O)ccc2C1c1ccccc1 (centres undefined)
Resistant: [1] | [2] | [3] | [4] | [5] | [6] | [7] | [8] | [9] | [10] | [11] | [12] | [13] | [14] | [15] | [16] | [17] | [18] | [19] | [20] | [21] | [22] | [24] | [23]

N#CC1=C(N)Oc2cc(O)ccc2C1n1ccc2ccccc21 (centres undefined)
Resistant: [1] | [2] | [3] | [4] | [5] | [6] | [7] | [8] | [9] | [10] | [11] | [12] | [13] | [14] | [15] | [16] | [17] | [18] | [19] | [20] | [21] | [22] | [23]

N#CC1=C(N)Oc2ccc3ccccc3c2C1c1cc2ccccc2nc1Cl (centres undefined)
Resistant: [1] | [2] | [3] | [4] | [5] | [6] | [7] | [8] | [9] | [10] | [11] | [12] | [14] | [15] | [17] | [18] | [19] | [25] | [20] | [21] | [22] | [23]

CC1(C)S[C@@H]2[C@H](NC(=O)[C@H](N)c3ccccc3)C(=O)N2[C@H]1C(=O)O
Resistant: [1] | [5] | [7] | [9] | [10] | [12] | [14] | [18] | [21] | [22] | [23]

N#CC1=C(N)Oc2cc(O)ccc2C1c1ccc2c(c1)OCO2 (centres undefined)
Resistant: [1] | [2] | [3] | [4] | [5] | [6] | [7] | [8] | [9] | [10] | [11] | [12] | [13] | [14] | [15] | [16] | [17] | [18] | [19] | [20] | [21] | [22] | [23]

— ChEMBL document CHEMBL1141056, “Aqua mediated synthesis of substituted 2-amino-4H-chromenes and in vitro study as antibacterial agents” (Bioorg Med Chem Lett, 2005)
